# Test results taken from ChEMBL document CHEMBL1914454, “Novel N-linked aminopiperidine inhibitors of bacterial topoisomerase type II: broad-spectrum antibacterial agents with reduced hERG activity” (J Med Chem, 2011).
# How the values were obtained:
# [1] = AUC in Wistar Han rat at 3 mg/kg, iv; assay type: ADME, organism-based; set-up: dose 3 mg/kg, route intravenous; settings: plasma
# Summary of the method: (§1)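 Groups of three Wistar Han rats got a 3 mg/kg iv bolus via a cannulated jugular vein. Serial whole-blood samples were taken at time intervals, and compound in plasma was quantified by LC–MS/MS. Parameters were estimated by a noncompartmental model.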
# [2] = Volume of distribution in Beagle dog at 3 mg/kg, iv; assay type: ADME, organism-based, Canis lupus familiaris; set-up: dose 3 mg/kg, route intravenous; settings: in vivo
# Summary of the method: (§2)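 Plasma was sampled from 0 to 24 h and drug measured by LC–MS/MS. Parameters came from noncompartmental analysis.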
# [3] = Half life in Beagle dog at 3 mg/kg, iv; assay type: ADME, organism-based, Canis lupus familiaris; set-up: dose 3 mg/kg, route intravenous; settings: in vivo; summary of the method: as §2
# [4] = system: Streptococcus pneumoniae; experiment: Antibacterial activity against penicillin-susceptible Streptococcus pneumoniae D39 after 18 to 24 hrs by broth microdilution method; assay type: functional
# Summary of the method: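 CLSI broth microdilution in 2.2% (w/v) Mueller Hinton broth with 0.65% (v/v) lysed horse blood. Compounds diluted from DMSO to 2% DMSO final, 11 doubling dilutions from 64 to 0.06 μg/mL. Incubated at 35 °C for 18−24 h; read at 620 nm.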
# [5] = Clearance in Beagle dog at 3 mg/kg, iv; assay type: ADME, organism-based, Canis lupus familiaris; set-up: dose 3 mg/kg, route intravenous; settings: in vivo; summary of the method: as §2
# [6] = Volume of distribution in Wistar Han rat at 3 mg/kg, iv; assay type: ADME, organism-based; set-up: dose 3 mg/kg, route intravenous; settings: in vivo; summary of the method: as §1
# [7] = AUC in Beagle dog at 3 mg/kg, iv; assay type: ADME, organism-based, Canis lupus familiaris; set-up: dose 3 mg/kg, route intravenous; settings: plasma; summary of the method: as §2
# [8] = system: Pseudomonas aeruginosa; experiment: Antibacterial activity against Pseudomonas aeruginosa PAO1 after 18 to 24 hrs by broth microdilution method; assay type: functional
# Summary of the method: (§3)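 Broth microdilution following CLSI guidelines in Mueller Hinton broth. Compounds in DMSO, diluted to 2% DMSO final, 11 doubling dilutions from 64 to 0.06 μg/mL. Incubated at 35 °C for 18−24 h; growth read by absorbance at 620 nm.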
# [9] = system: Staphylococcus aureus; experiment: Antibacterial activity against methicillin-susceptible Staphylococcus aureus after 18 to 24 hrs by broth microdilution method; assay type: functional; summary of the method: as §3
# [10] = system: Escherichia coli; experiment: Antibacterial activity against Escherichia coli W3110 after 18 to 24 hrs by broth microdilution method; assay type: functional; settings: K-12 substr. W3110; summary of the method: as §3
# [11] = Half life in Wistar Han rat at 3 mg/kg, iv; assay type: ADME, organism-based; set-up: dose 3 mg/kg, route intravenous; settings: in vivo; summary of the method: as §1
# [12] = Inhibition of Escherichia coli ATPase activity of topoisomerase 4 ParC/ParE subunit assessed as reduction in inorganic phosphate production after 24 hrs by ammonium molybdate/malachite-green based assay
# Summary of the method: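 Each reaction contained 0.5 nM each of E. coli ParC and ParE, 0.16 mM ATP and 0.005 mg/mL sheared salmon sperm DNA in 20 mM Tris pH 8.0 with 50 mM ammonium acetate, 8.0 mM MgCl₂, 0.5 mM EDTA, 5 mM DTT, 2.5% glycerol and 0.005% Brij-35. Compound dilution series; 24 h at room temperature. Quenched with malachite green; absorbance read at 650 nm. IC50 is the mean of three replicate experiments.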
# [13] = Oral bioavailability in Beagle dog at 10 mg/kg; assay type: ADME, organism-based, Canis lupus familiaris; settings: in vivo; summary of the method: as §2
# [14] = Clearance in Wistar Han rat at 3 mg/kg, iv; assay type: ADME, organism-based; set-up: dose 3 mg/kg, route intravenous; settings: in vivo; summary of the method: as §1
# [15] = Octanol-phosphate buffer partition coefficient, log D of the compound at pH 7.4 by LC/MS/UV analysis; settings: octanol/phosphate buffer
# [16] = Fraction unbound in human plasma at 10 uM after 16 hrs by equilibrium dialysis
# [17] = target: Voltage-gated inwardly rectifying potassium channel KCNH2 (Homo sapiens, UniProt Q12809); experiment: Inhibition of human ERG by ionworks HT assay
# Voltage-gated inwardly rectifying potassium channel KCNH2, sequence (Q12809 whole entry): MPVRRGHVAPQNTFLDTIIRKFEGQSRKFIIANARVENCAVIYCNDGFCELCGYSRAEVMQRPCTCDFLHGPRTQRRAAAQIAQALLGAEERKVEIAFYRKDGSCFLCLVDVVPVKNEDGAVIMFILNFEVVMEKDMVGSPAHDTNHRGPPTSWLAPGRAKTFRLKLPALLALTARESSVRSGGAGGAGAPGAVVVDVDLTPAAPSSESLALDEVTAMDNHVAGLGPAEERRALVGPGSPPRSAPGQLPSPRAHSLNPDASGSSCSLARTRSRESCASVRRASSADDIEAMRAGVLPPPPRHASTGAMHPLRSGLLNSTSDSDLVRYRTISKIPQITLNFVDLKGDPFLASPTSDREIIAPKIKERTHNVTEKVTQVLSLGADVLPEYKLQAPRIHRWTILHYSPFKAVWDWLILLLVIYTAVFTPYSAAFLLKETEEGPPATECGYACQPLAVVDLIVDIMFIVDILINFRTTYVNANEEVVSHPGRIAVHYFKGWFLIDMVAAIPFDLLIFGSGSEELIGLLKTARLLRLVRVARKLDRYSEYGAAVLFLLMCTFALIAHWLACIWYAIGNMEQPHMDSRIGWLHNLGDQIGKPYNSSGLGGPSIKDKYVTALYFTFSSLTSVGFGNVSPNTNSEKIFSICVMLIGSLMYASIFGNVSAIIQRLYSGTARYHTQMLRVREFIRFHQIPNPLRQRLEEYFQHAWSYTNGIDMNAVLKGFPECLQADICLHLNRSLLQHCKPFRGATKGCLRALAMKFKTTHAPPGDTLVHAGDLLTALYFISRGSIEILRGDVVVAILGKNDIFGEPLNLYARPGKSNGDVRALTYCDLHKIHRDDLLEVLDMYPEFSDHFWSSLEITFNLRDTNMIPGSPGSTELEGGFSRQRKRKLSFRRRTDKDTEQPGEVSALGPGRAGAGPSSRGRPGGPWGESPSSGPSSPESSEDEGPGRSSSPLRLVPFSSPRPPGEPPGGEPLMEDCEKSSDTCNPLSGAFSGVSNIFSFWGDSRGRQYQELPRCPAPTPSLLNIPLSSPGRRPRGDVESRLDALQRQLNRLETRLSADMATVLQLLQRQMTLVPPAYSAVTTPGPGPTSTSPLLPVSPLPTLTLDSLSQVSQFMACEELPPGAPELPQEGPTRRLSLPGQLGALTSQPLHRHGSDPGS
Structure (SMILES),IC50 [12],"fraction unbound at 16 h, 10 µM [16]",AUC [1],Vd [2],half-life [3],MIC [4],clearance [5],Vd [6],AUC [7],MIC [8],MIC [9],MIC [10],half-life [11],bioavailability [13],clearance [14],logD [15],IC50 [17]
N#Cc1ccc2c(c1)N(CCN1CCC(NCc3ccc4c(n3)NC(=O)CO4)CC1)C(=O)CO2,3.2 nM,–,640 ng·h/mL,61 L/kg,166 h,0.5 µg/mL,7.8 mL/min/kg,23 L/kg,3090 ng·h/mL,2 µg/mL,0.13 µg/mL,0.25 µg/mL,5.8 h,64%,66 mL/min/kg,0.24,–
O=C1COc2ccc(CNC3CCN(CCN4C(=O)COc5ccc(F)cc54)CC3)nc2N1,–,0.17,–,–,–,0.5 µg/mL,–,–,–,3 µg/mL,0.25 µg/mL,0.25 µg/mL,–,–,–,0.9,–
COc1ccc2c(c1)N(CCN1CCC(NCc3ccc4c(n3)NC(=O)CO4)CC1)C(=O)CO2,5 nM,0.11,–,–,–,0.5 µg/mL,–,–,–,4 µg/mL,0.13 µg/mL,0.25 µg/mL,–,–,–,0.87,–
COc1ccc2c(c1)N(CCN1CCC(NCc3cc4c(cn3)OCCO4)CC1)C(=O)CO2,–,0.18,–,–,–,0.25 µg/mL,–,–,–,> 8 µg/mL,0.13 µg/mL,1 µg/mL,–,–,–,1.24,13000 nM
O=C1COc2ccccc2N1CCN1CCC(NCc2cc3c(cn2)OCCO3)CC1,100 nM,0.26,–,–,–,4 µg/mL,–,–,–,> 8 µg/mL,2 µg/mL,8 µg/mL,–,–,–,1.04,–

# Now from value to compound, other results behind:
IC50 [12],"fraction unbound at 16 h, 10 µM [16]",Structure (SMILES),AUC [1],Vd [2],half-life [3],MIC [4],clearance [5],Vd [6],AUC [7],MIC [8],MIC [9],MIC [10],half-life [11],bioavailability [13],clearance [14],logD [15],IC50 [17]
1.5 nM,0.47,COc1ccc2ncc(=O)n(CCN3CCC(NCc4cc5c(cn4)OCCO5)CC3)c2n1,–,–,–,0.03 µg/mL,–,–,–,4 µg/mL,0.02 µg/mL,0.25 µg/mL,–,–,–,0.83,–
1.3 nM,0.17,COc1ccc2ncc(F)c(CCN3CCC(NCc4cc5c(cn4)OCCO5)CC3)c2n1,–,–,–,< 0.07 µg/mL,–,–,–,4 µg/mL,< 0.01 µg/mL,0.13 µg/mL,–,–,–,1.46,–
0.6 nM,0.06,COc1ccc2ncc(F)c(CCN3CCC(NCc4ccc5c(n4)NC(=O)CO5)CC3)c2n1,–,–,–,0.03 µg/mL,–,–,–,1 µg/mL,0.02 µg/mL,0.06 µg/mL,–,–,–,1.78,–
–,0.09,COc1ccc2c(c1)N(CCN1CCC(NCc3cc4c(cn3)OCCO4)CC1)C(=O)CS2,–,–,–,> 8 µg/mL,–,–,–,> 8 µg/mL,8 µg/mL,> 8 µg/mL,–,–,–,–,–
780 nM,0.04,COc1ccc2c(c1)N(CCN1CCC(NCc3ccc4c(n3)NC(=O)CO4)CC1)C(=O)CC2,–,–,–,> 8 µg/mL,–,–,–,> 8 µg/mL,> 8 µg/mL,> 8 µg/mL,–,–,–,0.66,29000 nM
